Results: ChEMBL document CHEMBL4627366, “Structure-based drug design of 1,3,5-triazine and pyrimidine derivatives as novel FGFR3 inhibitors with high selectivity over VEGFR2” (Bioorg Med Chem, 2020)

Key:
[1] = molecular target: Vascular endothelial growth factor receptor 2 (Homo sapiens, UniProt P35968); experiment: Inhibition of N-terminal GST-tagged human VEGFR2 cytoplasmic domain (790-1356 end amino acid residue) expressed in baculovirus expression system preincubated for 30 to 120 mins followed by incubation with substrate and ATP for 30 mins by off-chip mobility shift assay
How it was run: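 Recombinant VEGFR2 kinase preincubated with compound for 30 or 120 min at RT. Substrate plus ATP (75 µmol/L) added, 30 min at RT, then stopped with termination buffer and read by off-chip mobility shift. No-ATP wells set as 100% inhibition, DMSO wells as 0%. IC50 from Sigmoid-Emax nonlinear regression per experiment.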

[2] = Antiproliferative activity against human UM-UC-14 cells harboring FGFR3 S249C mutation assessed as inhibition of cell growth incubated for 5 days by CellTier-Glo luminescent assay; conditions: UMUC14, 120 h
[3] = molecular target: Fibroblast growth factor receptor 4 (Homo sapiens, UniProt P22455); experiment: Inhibition of N-terminal GST-tagged human FGFR4 cytoplasmic domain (460-802 end amino acids residues) expressed in baculovirus expression system preincubated for 30 to 120 mins followed by incubation with substrate and ATP for 30 mins by off-chip mobility shift assay
[4] = molecular target: Fibroblast growth factor receptor 2 (Homo sapiens, UniProt P21802); experiment: Inhibition of N-terminal GST-tagged human FGFR2 cytoplasmic domain (399-821 end amino acids residues) expressed in baculovirus expression system preincubated for 30 to 120 mins followed by incubation with substrate and ATP for 30 mins by off-chip mobility shift assay
[5] = molecular target: Fibroblast growth factor receptor 1 (Homo sapiens, UniProt P11362); experiment: Inhibition of N-terminal GST-tagged human FGFR1 cytoplasmic domain (398-822 end amino acids residues) expressed in baculovirus expression system preincubated for 30 to 120 mins followed by incubation with substrate and ATP for 30 mins by off-chip mobility shift assay
[6] = molecular target: Fibroblast growth factor receptor 3 (Homo sapiens, UniProt P22607); experiment: Inhibition of N-terminal GST-tagged human FGFR3 cytoplasmic domain (436-806 end amino acids residues) expressed in baculovirus expression system preincubated for 30 to 120 mins followed by incubation with substrate and ATP for 30 mins by off-chip mobility shift assay
Chain of Fibroblast growth factor receptor 3 (P22607 whole entry, the tested form may be a part): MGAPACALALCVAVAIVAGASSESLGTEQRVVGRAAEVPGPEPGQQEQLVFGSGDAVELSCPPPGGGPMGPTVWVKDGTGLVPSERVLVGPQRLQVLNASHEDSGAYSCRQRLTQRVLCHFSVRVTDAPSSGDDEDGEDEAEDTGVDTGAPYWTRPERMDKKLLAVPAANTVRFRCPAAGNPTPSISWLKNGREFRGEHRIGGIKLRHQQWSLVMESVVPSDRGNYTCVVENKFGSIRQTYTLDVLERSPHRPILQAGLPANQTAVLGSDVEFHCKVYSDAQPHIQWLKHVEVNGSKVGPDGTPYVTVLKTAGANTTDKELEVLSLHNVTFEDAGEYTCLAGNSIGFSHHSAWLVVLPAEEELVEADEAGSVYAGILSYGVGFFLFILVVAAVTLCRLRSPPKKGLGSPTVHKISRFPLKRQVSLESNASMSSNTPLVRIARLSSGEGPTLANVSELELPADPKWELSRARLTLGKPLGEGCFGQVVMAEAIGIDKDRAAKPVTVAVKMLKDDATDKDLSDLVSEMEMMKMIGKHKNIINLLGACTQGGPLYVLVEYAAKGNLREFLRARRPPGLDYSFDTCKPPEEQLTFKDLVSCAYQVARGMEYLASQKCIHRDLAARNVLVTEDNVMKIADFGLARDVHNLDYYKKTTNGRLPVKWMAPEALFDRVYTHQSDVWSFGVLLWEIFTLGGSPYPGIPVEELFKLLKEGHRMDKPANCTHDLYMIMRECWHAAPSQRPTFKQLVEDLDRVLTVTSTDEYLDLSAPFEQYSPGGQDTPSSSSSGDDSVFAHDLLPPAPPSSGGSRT

Chain of Vascular endothelial growth factor receptor 2 (P35968 whole entry, the tested form may be a part): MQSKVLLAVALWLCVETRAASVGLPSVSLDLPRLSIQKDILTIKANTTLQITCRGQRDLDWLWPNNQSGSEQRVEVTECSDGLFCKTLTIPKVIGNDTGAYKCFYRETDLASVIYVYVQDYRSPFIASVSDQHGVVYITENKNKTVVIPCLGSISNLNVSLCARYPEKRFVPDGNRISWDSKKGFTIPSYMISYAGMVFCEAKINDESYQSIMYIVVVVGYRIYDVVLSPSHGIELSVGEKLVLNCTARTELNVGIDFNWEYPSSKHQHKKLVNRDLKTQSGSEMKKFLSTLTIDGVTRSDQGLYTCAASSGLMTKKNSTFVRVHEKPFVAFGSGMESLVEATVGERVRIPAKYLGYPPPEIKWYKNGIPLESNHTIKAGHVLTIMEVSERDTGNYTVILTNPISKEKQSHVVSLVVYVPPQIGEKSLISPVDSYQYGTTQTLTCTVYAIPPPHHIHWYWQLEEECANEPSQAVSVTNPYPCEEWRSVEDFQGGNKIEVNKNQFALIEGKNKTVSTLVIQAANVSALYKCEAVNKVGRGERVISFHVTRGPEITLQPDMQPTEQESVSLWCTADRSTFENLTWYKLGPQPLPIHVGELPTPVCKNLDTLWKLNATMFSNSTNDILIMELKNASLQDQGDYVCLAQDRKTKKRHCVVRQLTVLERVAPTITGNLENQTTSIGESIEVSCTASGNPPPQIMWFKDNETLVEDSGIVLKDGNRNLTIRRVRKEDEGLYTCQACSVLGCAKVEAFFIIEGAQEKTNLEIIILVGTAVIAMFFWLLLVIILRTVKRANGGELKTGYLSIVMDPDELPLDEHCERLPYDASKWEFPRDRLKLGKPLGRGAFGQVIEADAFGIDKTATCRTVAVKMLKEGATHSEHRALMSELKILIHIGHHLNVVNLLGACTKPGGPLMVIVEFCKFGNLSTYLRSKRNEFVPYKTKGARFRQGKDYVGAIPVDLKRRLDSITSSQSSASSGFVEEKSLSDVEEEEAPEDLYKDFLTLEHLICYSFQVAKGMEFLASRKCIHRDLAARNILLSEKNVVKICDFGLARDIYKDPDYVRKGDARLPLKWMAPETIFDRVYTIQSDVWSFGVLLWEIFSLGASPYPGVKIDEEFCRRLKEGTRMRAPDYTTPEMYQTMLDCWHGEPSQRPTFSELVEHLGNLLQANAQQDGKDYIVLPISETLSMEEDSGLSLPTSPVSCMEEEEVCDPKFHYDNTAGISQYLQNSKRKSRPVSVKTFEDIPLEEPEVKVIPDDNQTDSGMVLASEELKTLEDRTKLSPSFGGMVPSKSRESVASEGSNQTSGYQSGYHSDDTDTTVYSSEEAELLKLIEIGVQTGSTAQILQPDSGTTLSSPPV
Chain of Fibroblast growth factor receptor 1 (P11362 whole entry, the tested form may be a part): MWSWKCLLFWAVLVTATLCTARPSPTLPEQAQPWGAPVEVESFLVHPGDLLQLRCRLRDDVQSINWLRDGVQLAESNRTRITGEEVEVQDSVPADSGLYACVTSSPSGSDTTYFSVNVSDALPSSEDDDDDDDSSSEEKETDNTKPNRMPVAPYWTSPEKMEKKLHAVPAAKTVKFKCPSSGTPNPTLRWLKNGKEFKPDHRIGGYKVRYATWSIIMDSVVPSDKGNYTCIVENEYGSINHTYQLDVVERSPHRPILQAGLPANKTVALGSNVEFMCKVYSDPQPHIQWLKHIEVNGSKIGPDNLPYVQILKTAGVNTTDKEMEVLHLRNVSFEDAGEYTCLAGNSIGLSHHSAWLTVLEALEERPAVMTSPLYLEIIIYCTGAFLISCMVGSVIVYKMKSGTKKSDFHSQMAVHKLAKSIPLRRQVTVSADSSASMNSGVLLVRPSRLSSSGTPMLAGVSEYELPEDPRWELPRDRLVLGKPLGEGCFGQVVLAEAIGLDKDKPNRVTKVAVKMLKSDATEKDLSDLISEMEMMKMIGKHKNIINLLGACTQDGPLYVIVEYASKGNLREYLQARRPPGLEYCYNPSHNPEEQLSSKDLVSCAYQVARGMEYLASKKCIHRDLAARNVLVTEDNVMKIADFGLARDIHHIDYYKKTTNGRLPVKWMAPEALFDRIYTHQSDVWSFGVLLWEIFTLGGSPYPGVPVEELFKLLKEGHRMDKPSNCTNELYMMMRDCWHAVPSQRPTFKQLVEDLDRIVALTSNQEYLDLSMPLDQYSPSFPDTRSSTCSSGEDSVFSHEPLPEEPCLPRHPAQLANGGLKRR
Chain of Fibroblast growth factor receptor 4 (P22455 whole entry, the tested form may be a part): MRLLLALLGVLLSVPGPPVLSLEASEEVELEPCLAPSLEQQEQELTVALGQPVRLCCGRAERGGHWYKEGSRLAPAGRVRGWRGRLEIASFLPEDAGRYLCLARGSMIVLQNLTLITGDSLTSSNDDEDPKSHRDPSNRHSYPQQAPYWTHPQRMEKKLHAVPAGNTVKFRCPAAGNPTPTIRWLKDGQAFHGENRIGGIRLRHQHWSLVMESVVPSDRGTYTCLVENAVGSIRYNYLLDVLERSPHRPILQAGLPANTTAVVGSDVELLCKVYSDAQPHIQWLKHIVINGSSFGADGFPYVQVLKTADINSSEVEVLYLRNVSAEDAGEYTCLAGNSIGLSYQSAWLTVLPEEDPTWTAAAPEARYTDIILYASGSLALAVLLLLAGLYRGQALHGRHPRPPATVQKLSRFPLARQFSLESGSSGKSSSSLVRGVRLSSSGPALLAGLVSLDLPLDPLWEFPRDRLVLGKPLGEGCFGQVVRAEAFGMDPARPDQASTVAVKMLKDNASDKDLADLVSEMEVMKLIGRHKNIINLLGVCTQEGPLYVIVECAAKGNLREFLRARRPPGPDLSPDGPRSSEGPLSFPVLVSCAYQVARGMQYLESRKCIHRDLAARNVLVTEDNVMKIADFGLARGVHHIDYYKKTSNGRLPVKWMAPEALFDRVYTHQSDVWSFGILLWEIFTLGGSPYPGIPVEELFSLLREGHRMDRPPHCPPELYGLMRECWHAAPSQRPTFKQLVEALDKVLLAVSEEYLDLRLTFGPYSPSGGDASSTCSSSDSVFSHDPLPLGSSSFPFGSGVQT
Chain of Fibroblast growth factor receptor 2 (P21802 whole entry, the tested form may be a part): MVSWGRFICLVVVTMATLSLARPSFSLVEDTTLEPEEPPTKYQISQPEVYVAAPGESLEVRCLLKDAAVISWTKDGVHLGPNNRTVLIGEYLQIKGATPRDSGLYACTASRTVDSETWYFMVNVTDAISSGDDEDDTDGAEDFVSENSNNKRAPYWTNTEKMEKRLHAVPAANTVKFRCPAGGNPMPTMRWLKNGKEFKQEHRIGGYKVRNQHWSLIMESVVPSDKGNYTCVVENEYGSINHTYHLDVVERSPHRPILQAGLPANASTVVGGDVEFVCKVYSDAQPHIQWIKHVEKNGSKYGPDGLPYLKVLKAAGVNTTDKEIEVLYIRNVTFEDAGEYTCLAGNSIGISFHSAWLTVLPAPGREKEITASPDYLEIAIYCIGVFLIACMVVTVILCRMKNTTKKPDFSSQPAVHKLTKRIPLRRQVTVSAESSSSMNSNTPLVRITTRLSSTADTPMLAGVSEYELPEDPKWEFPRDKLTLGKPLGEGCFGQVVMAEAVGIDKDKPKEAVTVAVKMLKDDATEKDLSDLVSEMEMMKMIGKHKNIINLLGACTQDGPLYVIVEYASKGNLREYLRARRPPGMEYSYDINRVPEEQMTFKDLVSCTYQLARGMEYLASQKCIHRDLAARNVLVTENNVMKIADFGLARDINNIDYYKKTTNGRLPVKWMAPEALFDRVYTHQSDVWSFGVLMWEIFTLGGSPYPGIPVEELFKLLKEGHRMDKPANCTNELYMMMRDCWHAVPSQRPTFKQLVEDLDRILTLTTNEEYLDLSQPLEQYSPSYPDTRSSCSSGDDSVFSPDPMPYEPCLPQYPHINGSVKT

CCNS(=O)(=O)c1ccccc1Nc1nc(Nc2ccc(N3CCC(N4CCN(C)CC4)CC3)c(OC)c2)ncc1NC(=O)c1cc(O)cc(O)c1
IC50 [1]: 715 nM

CCNS(=O)(=O)c1ccccc1Nc1nc(Nc2ccc(N3CCC(N4CCN(C)CC4)CC3)c(OC)c2)ncc1NC(=O)c1cc(OC)cc(OC)c1
IC50 [2]: 84 nM
IC50 [1]: > 1000 nM
IC50 [3]: 74 nM
IC50 [4]: 3.1 nM
IC50 [5]: 2.1 nM

CCNS(=O)(=O)c1ccccc1Nc1ncnc(Nc2ccc(N3CCN(C)CC3)c(OCCN3CCN(C)CC3)c2)n1
IC50 [1]: 341 nM

CCNS(=O)(=O)c1ccccc1Nc1ncnc(Nc2ccc(N3CCC(N4CCN(C)CC4)CC3)c(OC)c2)n1
IC50 [1]: 266 nM

CCNS(=O)(=O)c1ccccc1Nc1nc(Nc2ccc(N3CCC(N4CCN(C)CC4)CC3)c(OC)c2)ncc1Cc1cc(OC)cc(OC)c1
IC50 [6]: > 1000 nM
IC50 [1]: > 1000 nM

CCNS(=O)(=O)c1ccccc1Nc1nc(Nc2ccc(N3CCC(N4CCN(C)CC4)CC3)c(OC)c2)ncc1NC(=O)c1nc(OC)cc(OC)n1
IC50 [1]: 131 nM

CCNS(=O)(=O)c1ccccc1Nc1nc(Nc2ccc(N3CCC(N4CCN(C)CC4)CC3)c(OC)c2)ncc1-c1cc(OC)cc(OC)c1
IC50 [1]: 38 nM

CCNS(=O)(=O)c1ccccc1Nc1ncnc(Nc2ccc(N3CCN(C)CC3)c(OCC(=O)O)c2)n1
IC50 [1]: 120 nM

CCNS(=O)(=O)c1ccccc1Nc1ncnc(Nc2ccc(N3CCN(C)CC3)c(OCCCN3CCOCC3)c2)n1
IC50 [1]: 736 nM

CCNS(=O)(=O)c1ccccc1Nc1nc(Nc2ccc(N3CCC(N4CCN(C)CC4)CC3)c(OC)c2)ncc1CCc1cc(OC)cc(OC)c1
IC50 [1]: 292 nM

CCNS(=O)(=O)c1ccccc1Nc1ncnc(Nc2ccc(N3CCN(C)CC3)c(OCCOCCOC)c2)n1
IC50 [1]: 550 nM

CCNS(=O)(=O)c1ccccc1Nc1ncnc(Nc2ccc(N3CCN(C)CC3)c(OC)c2)n1
IC50 [1]: 341 nM

CCNS(=O)(=O)c1ccccc1Nc1nc(Nc2ccc(N3CCC(N4CCN(C)CC4)CC3)c(OC)c2)ncc1NC(=O)c1cc(OC)ccc1OC
IC50 [1]: 435 nM

CCNS(=O)(=O)c1ccccc1Nc1nc(Nc2ccc(N3CCC(N4CCN(C)CC4)CC3)c(OC)c2)ncc1NC(=O)c1cccc(OC)c1OC
IC50 [1]: 461 nM

CCNS(=O)(=O)c1ccccc1Nc1nc(Nc2ccc(N3CCC(N4CCN(C)CC4)CC3)c(OC)c2)ncc1NC(=O)c1cc(C)cc(C)c1
IC50 [1]: 554 nM

CCNS(=O)(=O)c1ccccc1Nc1ncnc(Nc2ccc(N3CCN(C)CC3)c(OCCN3CCOCC3)c2)n1
IC50 [1]: 570 nM

CCNS(=O)(=O)c1ccccc1Nc1ncnc(Nc2ccc(N3CCN(C)CC3)c(OCC(=O)OCC)c2)n1
IC50 [1]: 316 nM

CCNS(=O)(=O)c1ccccc1Nc1nc(Nc2ccc(N3CCC(N4CCN(C)CC4)CC3)c(OC)c2)ncc1NC(=O)c1cc(OC)nc(OC)n1
IC50 [1]: 227 nM

CCNS(=O)(=O)c1ccccc1Nc1ncnc(Nc2ccc(N3CCN(C)CC3)c(OCCOC)c2)n1
IC50 [1]: 310 nM
